From ChEMBL document CHEMBL1146134, “Synthesis and antifungal activity of 6-hydroxycinnolines” (2006)
Values after ≈ are worked out from the molar mass of the structure shown.

Experiments:
Type in all cases: functional
[1] = tested on: Candida albicans; assay: Antifungal activity against Candida albicans KCCM 50235
Procedure, shortened: (§1)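 Twofold broth dilution MIC in modified Sabouraud dextrose broth. Inoculum approximately 1 × 10⁵ cells/mL. Final agent concentrations ranged 0.2 to 100. Incubated at 37 °C and read after 1 day. MIC determined against 5-fluorocytosine as standard.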

[2] = tested on: Candida tropicalis; assay: Antifungal activity against Candida tropicalis KCCM 50662; procedure, shortened: as §1
[3] = tested on: Pichia kudriavzevii; assay: Antifungal activity against Candida krusei KCCM 11655; procedure, shortened: as §1
[4] = tested on: Cryptococcus neoformans; assay: Antifungal activity against Cryptococcus neoformans KCCM 50564
Procedure, shortened: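 Growth inhibition measured as MIC by twofold broth dilution in modified Sabouraud dextrose broth. Inoculum near 1 × 10⁵ cells/mL. Final agent concentrations spanned 0.2 to 100. 5-Fluorocytosine was run as standard.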

[5] = tested on: Aspergillus niger; assay: Antifungal activity against Aspergillus niger KCTC 1231
Procedure, shortened: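 MIC by twofold serial dilution in modified Sabouraud dextrose broth, with roughly 1 × 10⁵ cells/mL inoculum. Final test concentrations ranged 0.2 to 100. Plates held at 37 °C and read after 2 days. 5-Fluorocytosine served as reference agent.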

Row | SMILES | MIC [1] | MIC [2] | MIC [3] | MIC [4] | MIC [5]
1 | COC(=O)c1c(N)nnc2c(C)c(C)c(O)c(Sc3ccc(C)cc3)c12 | > 50 µg/mL | 25 µg/mL (≈ 67.7 µM) | 3.2 µg/mL (≈ 8.66 µM) | 6.3 µg/mL (≈ 17.1 µM) | 25 µg/mL (≈ 67.7 µM)
2 | COC(=O)c1c(N)nnc2c(C)c(C)c(O)c(Sc3cccc(C)c3)c12 | > 50 µg/mL | > 50 µg/mL | > 50 µg/mL | 1.6 µg/mL (≈ 4.33 µM) | > 50 µg/mL
3 | COC(=O)c1c(N)nnc2c(C)c(C)c(O)c(Sc3ccc(C)c(C)c3)c12 | > 50 µg/mL | 25 µg/mL (≈ 65.2 µM) | 3.2 µg/mL (≈ 8.34 µM) | 1.6 µg/mL (≈ 4.17 µM) | 12.5 µg/mL (≈ 32.6 µM)
4 | COC(=O)c1c(N)nnc2c(C)c(C)c(O)c(Cl)c12 | > 50 µg/mL | 50 µg/mL (≈ 177 µM) | 25 µg/mL (≈ 88.7 µM) | 25 µg/mL (≈ 88.7 µM) | 6.3 µg/mL (≈ 22.4 µM)
5 | COC(=O)C(C#N)C1=C(Sc2cccc(C)c2)C(=O)C(C)=C(C)C1=O (stereo not given) | > 50 µg/mL | > 50 µg/mL | 1.6 µg/mL (≈ 4.5 µM) | 50 µg/mL (≈ 141 µM) | > 50 µg/mL
6 | COC(=O)c1c(N)nnc2c(C)c(C)c(O)c(Sc3ccccc3)c12 | > 50 µg/mL | 25 µg/mL (≈ 70.3 µM) | 6.3 µg/mL (≈ 17.7 µM) | 1.6 µg/mL (≈ 4.5 µM) | 12.5 µg/mL (≈ 35.2 µM)
7 | COC(=O)c1c(N)nnc2c(C)c(C)c(O)c(Sc3cccc(F)c3)c12 | > 50 µg/mL | 50 µg/mL (≈ 134 µM) | 25 µg/mL (≈ 67 µM) | 6.3 µg/mL (≈ 16.9 µM) | 1.6 µg/mL (≈ 4.28 µM)
8 | Nc1nc(=O)[nH]cc1F [FLUCYTOSINE] | 6.3 µg/mL (≈ 48.8 µM) | 12.5 µg/mL (≈ 96.8 µM) | 6.3 µg/mL (≈ 48.8 µM) | 12.5 µg/mL (≈ 96.8 µM) | 12.5 µg/mL (≈ 96.8 µM)

Continued, values first:

Row | MIC [1] | MIC [2] | MIC [3] | MIC [4] | MIC [5] | SMILES
9 | > 50 µg/mL | > 50 µg/mL | 50 µg/mL (≈ 141 µM) | 50 µg/mL (≈ 141 µM) | > 50 µg/mL | COC(=O)C(C#N)C1=C(Sc2ccc(C)cc2)C(=O)C(C)=C(C)C1=O (stereo not given)
10 | 50 µg/mL (≈ 139 µM) | 50 µg/mL (≈ 139 µM) | 25 µg/mL (≈ 69.6 µM) | 50 µg/mL (≈ 139 µM) | 50 µg/mL (≈ 139 µM) | COC(=O)C(C#N)C1=C(Sc2cccc(F)c2)C(=O)C(C)=C(C)C1=O (stereo not given)
11 | 50 µg/mL (≈ 135 µM) | 50 µg/mL (≈ 135 µM) | > 50 µg/mL | > 50 µg/mL | 50 µg/mL (≈ 135 µM) | COC(=O)C(C#N)C1=C(Sc2ccc(C)c(C)c2)C(=O)C(C)=C(C)C1=O (stereo not given)
12 | 50 µg/mL (≈ 146 µM) | 50 µg/mL (≈ 146 µM) | 50 µg/mL (≈ 146 µM) | 12.5 µg/mL (≈ 36.6 µM) | 50 µg/mL (≈ 146 µM) | COC(=O)C(C#N)C1=C(Sc2ccccc2)C(=O)C(C)=C(C)C1=O (stereo not given)
13 | 50 µg/mL (≈ 187 µM) | 50 µg/mL (≈ 187 µM) | 25 µg/mL (≈ 93.4 µM) | 6.3 µg/mL (≈ 23.5 µM) | 25 µg/mL (≈ 93.4 µM) | COC(=O)C(C#N)C1=C(Cl)C(=O)C(C)=C(C)C1=O (stereo not given)
